# Scp-1 inhibitor: blocks human Scp-1 phosphatase activity; AID 493091; 340,000 compounds, 0.88% hits; inhibition, % at 20 µM; Q9GZU7; Recombinant Scp1, phosphopeptide, malachite green phosphate absorbance;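 active means inhibition above about 50% at 20 µM, limit read from the data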;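 further: plate controls were DMSO wells with enzyme for no effect and wells lacking enzyme for full effect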
# Target sequence (Q9GZU7 76-261 limits assumed): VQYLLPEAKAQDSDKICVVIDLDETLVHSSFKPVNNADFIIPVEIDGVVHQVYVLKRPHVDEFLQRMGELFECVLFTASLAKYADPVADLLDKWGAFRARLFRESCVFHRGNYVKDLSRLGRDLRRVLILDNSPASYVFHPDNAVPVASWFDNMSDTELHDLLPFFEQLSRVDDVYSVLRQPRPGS
#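 Test system: SCP-1 phosphatase catalytic domain, residues 76-261; measured by: colorimetric phosphate reagent with accelerator and stabiliser, absorbance at 630 nm; timing: enzyme reaction 45 min at room temperature, colour 5 min, stabilisation 30 min; also added: Phosphorylated 17-residue peptide substrate; compound dosing: one concentration, 20 µM, with 1.0% DMSO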
# LMPTP inh: blocks human LMPTP phosphatase; 360,000 compounds, 0.22% hits; recombinant LMPTP-A, OMFP fluorogenic substrate, fluorescence intensity; AID 651560; P24666; inhibition, % at 20 µM;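 active means compounds that cut the enzyme signal by at least half of the control window in the single-dose screen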;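 further: plate controls were DMSO wells with enzyme plus substrate for no effect and substrate without enzyme for full effect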
# Target sequence (P24666 whole entry, looked up): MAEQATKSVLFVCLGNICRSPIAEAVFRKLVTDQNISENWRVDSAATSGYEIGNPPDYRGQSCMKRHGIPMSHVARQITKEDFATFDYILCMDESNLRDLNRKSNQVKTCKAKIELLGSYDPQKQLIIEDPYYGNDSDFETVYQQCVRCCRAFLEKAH
#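 Test system: LMPTP-A, protein tyrosine phosphatase of low molecular weight; Input: 0.625 nM enzyme; Incubation: 50 min dark incubation at room temperature; Signal: endpoint fluorescence intensity from OMFP dephosphorylation; Read-out basis: % inhibition versus control wells.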
# STEP block: STEP (human) phosphatase inhibition; recombinant STEP, OMFP fluorogenic substrate, fluorescence; inhibition, % at 20 µM; 360,000 compounds, 0.25% hits;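 active means inhibition at 20 µM, scaled per plate between control wells, above about 37%, limit read from the data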;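 further: 0% = DMSO with enzyme and substrate and 100% = substrate only without enzyme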
#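 medium = Bis-Tris buffer pH 6.0, 2.5 mM DTT, 0.005% Tween 20 | test system = STEP (striatal-enriched tyrosine phosphatase) enzyme, cell-free | measure = normalized % inhibition | compound dosing = 20 µM, 1% DMSO | also added = 25 µM OMFP | schedule = reaction 20 min, ambient temperature | measured by = fluorescence read at 480 nm ex / 540 nm em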
# SUMO1-SIM PPI: SUMO1-SIM interaction modulation. P63165. SUMO1 binding to a labelled peptide, TR-FRET, 1 h. inhibition, % at 20 µM. 360,000 compounds, 0.33% hits; in the data active means inhibition above about 37%
# Target sequence (P63165 whole entry, looked up): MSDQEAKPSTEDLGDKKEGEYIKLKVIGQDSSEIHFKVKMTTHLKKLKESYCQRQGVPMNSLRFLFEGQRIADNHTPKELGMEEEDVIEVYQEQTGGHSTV
# F508del corr: correctors of CFTR F508del function in bronchial epithelial cells; CFBE cells, YFP halide quenching; stimulated with forskolin plus potentiator P3; % fluorescence drop versus neutral controls; activity (quench increase), % at 7.58 µM; 350,000 compounds, 0.36% hits; AID 720511;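 active means mean added fluorescence quench of at least 8% versus neutral control, with both replicates also reaching 8%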;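 further: cells transiently co-express mutant CFTR-F508del with the halide-sensitive YFP; corrector assay measuring rescue of mutant channel to the surface after 24 h compound exposure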
# DNMT1 block: blocks human DNA methyltransferase DNMT1; DNMT1 molecular beacon, Hinp1I cleavage, fluorescence; inhibition (reported as % activation of signal), % at 10 µM; 360,000 compounds, 0.83% hits; AID 588458; in the data active means inhibition above about 50%
# * marks the source's active call; other numbers are inactive results; · = not tested or not shown; + = active, no number. Shown are actives, neighbours in structure and some others; about 1.6% of the full set was active somewhere.
SMILES,Scp-1 inhibitor,LMPTP inh,STEP block,SUMO1-SIM PPI,F508del corr,DNMT1 block
COc1ccc(N2CC(O)=C(c3nc(-c4ccccc4)cs3)C2=N)cc1,-1,3,1,-6,0,5
CN(C)c1ccccc1-c1cc(NC=O)c2ncc(-c3cccc(C(F)(F)F)c3)n2c1,·,-5,-157,-1,-2,+
Oc1ccc(-c2csc(Nc3ccccn3)n2)cc1O,19,8,2,3,1,-4
O=C1NC(=O)/C(=C\c2ccc(Sc3ccc(Cl)cc3)o2)N1,21,-2,-1,2,·,28
CCc1nc(C)cn1S(=O)(=O)c1ccc(Br)cc1,-6,-3,0,3,-4,0
COc1ccc(S(=O)(=O)N2CCN(CC(=O)c3ccc(O)c(O)c3)CC2)cc1,-5,70*,2,-2,-1,3
O=C(c1ccc(Br)cc1)c1cc([N+](=O)[O-])ccc1N1CCOCC1,-9,1,-2,-17,12*,1
C[C@H]1CN([C@@H](C)CO)C(=O)c2cccc(NS(=O)(=O)c3ccc(F)cc3)c2O[C@H]1CN(C)C(=O)Nc1ccc2c(c1)OCO2,·,·,·,·,3,·
Cc1c(C(=O)O)sc2nc(/C=C/c3ccccc3OC(F)F)[nH]c(=O)c12,39,4,9,-3,3,2
CN1/C(=C\C=[N+](C)c2ccccc2)C(C)(C)c2ccccc21,72*,-2,0,-4,·,1
COc1ccccc1Nc1nn2c(=O)c3ccc(C(=O)N4CCCCC4)cc3nc2s1,-6,2,1,5,-1,-2
Cc1cc2c(cc1C)C(c1ccccc1OC(C)C)CC(=O)N2 (stereo unspecified),-10,2,2,7,12*,0
COc1cc(Nc2c3c(nc4ccccc24)CCC3)cc(OC)c1OC,0,39,2,1,8.6*,0
CCOC(=O)C1=C(C)N(C[C@@H]2CC[C@@H](Cc3ccc(-c4ccccc4)cc3)O2)C(=O)NC1c1ccc(C(F)(F)F)cc1 (stereo partly specified),-1,3,0,1,-1,-7
O=C(O)c1cccc(-c2ccc(/C=C3/SC(=Nc4ccccc4)N(Cc4cccnc4)C3=O)o2)c1,73*,1,11,82*,-1,23
N#Cc1ccc(CSc2nnc(NC(=O)c3ccc4ncsc4c3)s2)cc1,5,8,0,40*,3,3
CCC(=O)OC1(C)C(=O)C2=COC(c3ccc(OC)cc3)=CC2=C(Br)C1=O (stereo unspecified),-7,4,-1,50*,3,-4
Cc1noc(C)c1NC(=O)Nc1ccc2c(c1)C(=O)N([C@@H](C)CO)C[C@@H](C)[C@@H](CN(C)C(=O)c1ccccc1)OCCCC[C@@H](C)O2,·,·,·,·,-4,·
Cc1ccc(S(=O)(=O)N(C)C[C@H]2Oc3ccc(NS(=O)(=O)c4ccccc4)cc3C(=O)N([C@H](C)CO)C[C@@H]2C)cc1,·,·,·,·,1,·
Cc1cc(N2CCN(C(c3ccnc4ccccc34)c3nnnn3-c3c(C)cccc3C)CC2)c2ccccc2n1 (stereo unspecified),·,89*,·,4,-1,·
COc1ccc(-c2oc3ccc(N4CCOCC4)cc3c2C#CCO)cc1,-2,3,0,-11,2,-10
Cc1ccc(C2(C)NC(=O)N(CC(=O)Nc3ccc4[nH]c(=O)[nH]c4c3)C2=O)cc1 (stereo unspecified),2,4,0,72*,2,1
COc1ccccc1CNC(=O)CN(C)S(=O)(=O)c1ccc2c(c1)c(=O)n(C)c(=O)n2C,5,-1,0,2,3,0
COc1cc(Cl)c(C)cc1NC(=O)COC(=O)C1CC1C (stereo unspecified),1,1,-2,-2,-1,23
C[C@@H]1CCCCO[C@@H](CN(C)Cc2ccccc2)[C@@H](C)CN([C@H](C)CO)C(=O)c2cc(NS(=O)(=O)c3ccc(Cl)cc3)ccc2O1,·,·,·,·,3,·
SMILES,Scp-1 inhibitor,LMPTP inh,STEP block,SUMO1-SIM PPI,F508del corr,DNMT1 block
COc1ccccc1NS(=O)(=O)c1cc(N=N/C(C(=O)Nc2ccc(Cl)cc2)=C(/C)O)ccc1C,-10,0,4,0,11*,2
CO[C@H]1CN(C)C(=O)c2ccc(NC(=O)C3CCC3)cc2OC[C@H](C)N(Cc2nccs2)C[C@@H]1C,·,·,·,·,2,·
Cc1ccc(S(=O)(=O)Nc2ccc3c(c2)C(=O)N([C@H](C)CO)C[C@H](C)[C@@H](CN(C)C(=O)c2ccncc2)OCCCC[C@@H](C)O3)cc1,·,·,·,·,-3,·
NS(=O)(=O)c1ccc(CCNC(=O)c2cc3ccccc3s2)cc1,58*,1,6,9,6,2
O=C(/C=C/c1ccc2c(c1)OCO2)NCCS(=O)(=O)N1CCN(c2ccc(F)cc2)CC1,1,1,0,4,3,3
CC(C)NC(=O)N(C)C[C@H]1Oc2cc(C#CC3CC3)ccc2S(=O)(=O)N([C@H](C)CO)C[C@H]1C,·,·,·,·,3,·
Brc1ccc2nc(-c3ccco3)c(CC3CCCCC3)n2c1,·,19,4,23,-1,69*
COc1ccccc1N1CC(C(=O)Nc2ccc(S(=O)(=O)N3CCCC3)cc2)CC1=O (stereo unspecified),-12,-2,3,-7,9.6*,3
COc1ccc(C2CN=NC23CCc2ccccc2C3=O)cc1 (stereo unspecified),-4,1,2,6,16*,1
COc1ccc(-c2ccc3oc(-c4ccc(OC)cc4)c(C#CCO)c3c2)cc1,-4,3,-2,-5,9.3*,-21
CCc1nc(N)nc(N)c1-c1ccc(Cl)c(N=[N+]=[N-])c1,5,58*,-1,9,-5,-8
C[C@@H]1CN([C@@H](C)CO)C(=O)c2cccc(NS(C)(=O)=O)c2O[C@H]1CN(C)Cc1ccccc1,·,·,·,·,2,·
COc1cccc(-c2cccc(-c3nc(C(=O)NCC(F)(F)F)cc4c3[C@H](CCO)N([S@@](=O)C(C)(C)C)C4)c2)c1,·,·,·,·,11*,·
O=C(CN1CCOCC1)NCC[C@H]1CC[C@@H](NC(=O)Cc2ccccn2)[C@H](CO)O1,·,·,·,·,4,·
O=C(Nc1ccccc1)NN(C(=O)CCl)c1ccccc1,-1,-2,-2,70*,-2,8
CO[C@H]1CN(C)C(=O)c2ccc(NC(=O)c3ccccc3)cc2OC[C@H](C)NC[C@@H]1C,·,·,·,·,-1,·
COc1ccc(NC(=O)N(C)C[C@H]2OCCCC[C@H](C)Oc3ccc(NS(=O)(=O)c4ccc(OC)cc4)cc3C(=O)N([C@H](C)CO)C[C@@H]2C)cc1,·,·,·,·,-2,·
Cn1cnc2c1c(=O)n(Cc1cccc(Br)c1)c(=O)n2C,-7,-2,-2,5,·,-1
CCN(CC)CCNc1ccc(C)c2sc3ccc(O)cc3c(=O)c12,12,0,3,-26,4,54*
CNc1nc(-c2ccccc2)[n+](-c2ccc(C)cc2)s1,83*,-1,-3,0,·,4

# Assay outcomes deposited in PubChem by several laboratories.
